# Kir21 block: inhibitors of mouse Kir2.1 inward-rectifier potassium channel; HEK293-Kir2.1, FluxOR thallium flux fluorescence; active compounds read low; B-score at 10 µM; 310,000 compounds, 0.85% hits; AID 1672;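 active means fluorescence ratio B-score at or below minus 3 SD of library scores, with starting-brightness B-score within 2 SD, cut at about -4.2 in these data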;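 further: channel flux triggered by added potassium and thallium sulfate stimulus; B-score of peak minus minimum fluorescence over baseline after thallium stimulus; more negative B-score means stronger Kir2.1 block with less thallium influx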
# Target sequence (P35561 whole entry, looked up): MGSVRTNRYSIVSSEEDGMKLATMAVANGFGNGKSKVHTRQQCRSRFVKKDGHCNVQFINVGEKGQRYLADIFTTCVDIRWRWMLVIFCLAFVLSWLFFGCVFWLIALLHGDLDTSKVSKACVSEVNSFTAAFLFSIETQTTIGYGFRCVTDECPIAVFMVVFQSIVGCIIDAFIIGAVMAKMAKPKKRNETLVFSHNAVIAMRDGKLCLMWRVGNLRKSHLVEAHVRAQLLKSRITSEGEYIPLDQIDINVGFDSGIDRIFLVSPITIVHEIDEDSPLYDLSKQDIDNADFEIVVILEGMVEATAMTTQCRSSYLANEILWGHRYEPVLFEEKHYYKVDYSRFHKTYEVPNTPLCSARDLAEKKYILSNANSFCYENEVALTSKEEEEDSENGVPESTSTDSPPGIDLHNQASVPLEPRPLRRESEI
# TRPC6 act: activates the mouse TRPC6 cation channel. 310,000 compounds, 0.13% hits. HEK293-TRPC6 membrane potential dye fluorescence; active compounds read high. B-score at 10 µM. AID 2550;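 active means B-score of the integrated fluorescence ratio above library mean plus 3 SD, and starting fluorescence ratio within library mean plus 5 SD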;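 further: higher score means more depolarization so channel activation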
# TRPC4 inh: blocks the mouse TRPC4 cation channel. 300,000 compounds, 0.39% hits. B-score at 10 µM. Q9QUQ5. AID 2247. HEK293 TRPC4beta/mu-opioid, DAMGO-evoked Fluo4 calcium flux; active compounds read low;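 active means B-score over 3 SD under the library average, no early fluorescence shift, positive overall ratio signal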
#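 Assay system: TRPC4beta/mu-opioid receptor HEK293 cell line; compound dosing: single concentration per test compound; detection: Fluo4 Ca2+ flux fluorescence; evaluation: per-well B score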
# TRPC6 inh: inhibitors of mouse TRPC6 channel; HEK293-TRPC6, membrane potential dye, ACh-evoked depolarization; active compounds read low; B-score at 10 µM; 310,000 compounds, 1.1% hits;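 active means B-score under library mean minus 3 SD, initial fluorescence not abnormally high, positive integrated signal ratio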;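 further: B-score derived from integrated fluorescence ratio over the kinetic read; more negative B-score means stronger inhibition of depolarization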
# TRPC4 agonist: TRPC4 (mouse) channel activation | Q9QUQ5 | HEK293 TRPC4beta/mu-opioid, Fluo4 calcium fluorescence; active compounds read high | B-score at 10 µM | 310,000 compounds, 0.49% hits | AID 2237;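 active means B-score above 5 SD of library B-scores, and initial fluorescence ratio not above library mean plus 5 SD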;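 further: positive B-score marks a calcium rise read as TRPC4 activation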
#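 Technique: kinetic Fluo4 calcium fluorescence; Test system: TRPC4beta and mu-opioid receptor HEK293 stable cells; Measure: B-scored integrated calcium fluorescence ratio; Benchmarks: low control buffer alone, high control maximal DAMGO; Schedule: 45 min room-temperature Fluo4 loading, 110 s read.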
# TRPC4 potent: TRPC4 (mouse) allosteric potentiation. HEK293 TRPC4beta/mu-opioid, DAMGO EC20, Fluo-4 Ca2+ flux; active compounds read high. Q9QUQ5. 310,000 compounds, 0.42% hits. B-score at 10 µM. AID 2227;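 active means B-score of calcium response area above 5 SD of library B-scores, with initial fluorescence ratio within 5 SD of library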;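 further: B-score of integrated fluorescence ratio over time as area under calcium response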
# TRPC4 spec 2: second check of whether TRPC6 inhibitors also affect mouse TRPC4. 920 compounds, 42% hits. HEK293 TRPC4/MOR, membrane potential dye fluorescence; channel activated by saturating DAMGO dose. inhibition, % at 10 µM. shares compounds with TRPC6 inh. AID 2776;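 active means compounds whose fluorescence signal differed from control wells by over 3 SD, either direction, in both duplicate plates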
# TRPC4 spec: tests whether TRPC6 inhibitors also affect mouse TRPC4 | shares compounds with TRPC6 inh | HEK293 TRPC4/mu-opioid, membrane potential fluorescence | activity change, negative = inhibition, % at 10 µM | 920 compounds, 61% hits;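 active means rise or fall in signal beyond 3 SD of buffer-only wells in both replicate plates, either sign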;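 further: integrated kinetic ratio of fluorescence range over baseline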
# HEK293 MPD ctr 2-1: second check of TRPC6 inhibitor effects in parental HEK293 cells; 920 compounds, 31% hits; shares compounds with TRPC6 inh; AID 2779; signal change vs control, % at 10 µM; parental HEK293 membrane potential dye fluorescence; maximal acetylcholine challenge after compound addition;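 active means membrane potential signal moving either way by over 3 SD of the maximum-effect control, in both duplicate plates, meaning non-specific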
# HEK293 MPD ctr-1: counter-screen for TRPC6 inhibitors: effect in parental HEK293 cells. AID 2780. shares compounds with TRPC6 inh. membrane potential signal change, % at 10 µM. parental HEK293 membrane potential dye fluorescence. 920 compounds, 60% hits;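 active means membrane potential signal shifting up or down by more than 3 SD of buffer-only wells, on both duplicate plates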
# HEK293 MPD ctr-2: checks TRPC6 modulator effects in parental HEK293 cells. shares compounds with TRPC6 inh. membrane potential dye fluorescence. membrane potential signal change, % at 10 µM. 2,400 compounds, 51% hits. AID 488924;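 active means membrane potential signal moves up or down beyond 5 SD from buffer-only wells, on both duplicate plates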
# HEK293 MPD ctr 2-2: second counter-screen for TRPC6 modulators: effect in parental HEK293 cells; shares compounds with TRPC6 inh; membrane potential dye fluorescence; after compound, maximal acetylcholine stimulation; inhibition, % at 10 µM; 2,400 compounds, 14% hits; AID 488926;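 active means membrane potential signal drops by more than 5 SD from the mean control signal, in both duplicate plates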;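 further: plate controls were acetylcholine ECmax control wells for no effect and buffer only wells for full effect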
# TRPC4/MOR mod: tests whether TRPC6 modulators also affect mouse TRPC4. HEK293 TRPC4/mu-opioid, membrane potential fluorescence. shares compounds with TRPC6 inh. 2,400 compounds, 69% hits. percent change from control (negative = decrease, positive = increase), % at 10 µM;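 active means membrane potential signal moved up or down beyond 5 SD of buffer control wells, in both duplicate plates, actives on both sides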;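 further: plate controls were assay buffer wells for no effect and DAMGO maximal-effect wells for full effect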
# TRPC4 ctr inh 2: second selectivity test of TRPC6 modulators against mouse TRPC4; inhibition, % at 10 µM; AID 488928; HEK293 TRPC4/mu-opioid, membrane potential dye fluorescence; stimulated with maximal-effect DAMGO; shares compounds with TRPC6 inh; 2,400 compounds, 55% hits;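 active means drop in membrane potential signal beyond 5 SD of the control wells in both duplicate plates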;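 further: TRPC4 counter screen for TRPC6 hits run under conditions tuned for TRPC6 not TRPC4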
# TRPC6 block conf: mouse TRPC6 inhibitor confirmation; 3,300 compounds, 43% hits; shares compounds with TRPC6 inh; AID 488960; inhibition, % at 10 µM; HEK293-TRPC6, membrane potential dye, ACh-evoked depolarization;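 active means fluorescence ratio falls more than 5 SD below the full-stimulation control mean, in both duplicate runs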;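 further: integrated fluorescence ratio of peak minus minimum over baseline after agonist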
# TRPC6 act conf: confirmation of mouse TRPC6 activators. HEK293-TRPC6 membrane potential dye fluorescence, FDSS. 2,800 compounds, 11% hits. activation, % at 10 µM. shares compounds with TRPC6 inh;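 active means ratio signal rise beyond 5 SD above unstimulated control wells' mean, seen in both duplicate runs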;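 further: plate controls were buffer EC0 wells for no effect and acetylcholine ECmax response for full effect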
# An asterisk follows results filed as active; i = inactive; . = no result shown. Sampled rows, rich in hits. Any-hit rate of the full collection: about 3%.
SMILES,Kir21 block,TRPC6 act,TRPC4 inh,TRPC6 inh,TRPC4 agonist,TRPC4 potent,HEK293 MPD ctr-2,HEK293 MPD ctr 2-2,TRPC4/MOR mod,TRPC4 ctr inh 2,TRPC6 block conf,TRPC6 act conf,others
CC(=O)C1=C(O)C(=O)N(c2ccc(S(N)(=O)=O)cc2)C1c1cccc([N+](=O)[O-])c1 (stereo not drawn),1,i,i,i,i,i,.,.,.,.,.,.,
NCCCCCc1nnc(SCC(=O)Nc2cccc(Cl)c2)o1,-1.7,i,i,i,i,i,.,.,.,.,.,.,
O=C(CN1CCC(C(O)(c2ccccc2)c2ccccc2)CC1)Nc1cc(Cl)ccc1Cl,0,i,i,i,i,i,.,.,.,.,.,.,
CC(C)Oc1ccc(C(=O)Nc2ccc(N3CCCCC3)cc2)cc1,0.59,i,i,-5.9*,i,i,i,i,i,i,i,i,
Cc1csc2ncnc(NCCc3ccccn3)c12,0.54,i,i,i,i,i,.,.,.,.,.,.,
CC(/C=C/c1cccc([N+](=O)[O-])c1)=N/NC(=O)c1cccnc1,0.37,i,i,-5.9*,i,i,i,i,i,i,i,i,
COc1ccc(CN(CCC(c2ccc(F)cc2)C2CCOC(C)(C)C2)C(=O)c2ccco2)cc1 (stereo not drawn),-0.62,i,i,i,i,i,.,.,.,.,.,.,
Cc1cc(OCCN2CCC(Cc3ccccc3)CC2)ccc1[N+](=O)[O-],-2.9,i,i,-8.2*,i,i,.,.,.,.,i,i,TRPC4 spec 2=54%*;TRPC4 spec=i;HEK293 MPD ctr 2-1=i;HEK293 MPD ctr-1=i
CCOC(=O)c1c(NC(=O)Cc2ccccc2)sc2c1CCN(C)C2,-2.8,i,i,i,i,i,.,.,.,.,.,.,
CC[n+]1ccc2cc(OC)c(OC)cc2c1Cc1ccc(OC)c(OC)c1,-0.07,i,i,-6.4*,i,i,-232%*,i,-40%*,i,i,i,
COc1ccccc1NC(=O)N1CCC(NC(=O)C(Cc2ccccc2F)NC(C)=O)CC1 (stereo not drawn),0.04,i,i,i,i,i,.,.,.,.,.,.,
Fc1ccc(C(CCNCc2ccccn2)c2ccc(Cl)cc2)cc1 (stereo not drawn),-6.4*,i,i,-5.2*,i,i,188%*,i,31%*,74%*,i,.,
